Data set [1] is described as follows: folding enthalpy; higher = less favourable; fluorescence melt of hairpins on a sequencing array, two-state fit. Conditions: sodium 0.088 M. Summed up: (§1)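 Cy3 fluorescence of library hairpins on a sequenced MiSeq flow cell, with annealed Cy3 and quencher oligos, was imaged in 50 mM Na-HEPES pH 8.0, 25 mM NaCl in 2.5 °C steps up to 60 °C. Signals were normalised to pre-quench Cy3 and to control variants. Melting temperature and folding enthalpy came from bootstrapped two-state fits, inverse-variance combined over four replicates. Fitted temperatures were raised by 9.35 °C to match UV melts.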

Data set [2] is described as follows: melting temperature; fluorescence melt of hairpins on a sequencing array, two-state fit, raised by 9.35 °C to match UV melts. Conditions: sodium 0.088 M. Summed up:
as §1

As to GTCAGGACGAAAGTCGAC (((..(((....)))))), the folding enthalpy in data set [1] was -18.7 kcal/mol. Moreover, in data set [2], the Tm was 41.3 °C.

GCGGAGCGAAAGCGCTGC ((.(.((....)).).)): the folding enthalpy in data set [1] is -15.2 kcal/mol. In addition, in data set [2], the Tm stood at 57.1 °C.

As to GCGCATCGAAAGATCCGC (((.(((....))).))), the folding enthalpy in data set [1] was -28.5 kcal/mol. The Tm in data set [2] was found to be 47.8 °C.

Consider GGCTGGGGAAACCCGGCC (((.(((....))).))), for which the folding enthalpy in data set [1] was -39.7 kcal/mol. Further, the Tm in data set [2] came out at 66.6 °C.

On to GTCCTTTCGAAAGAAGAC (((..(((....)))))), for which, in data set [1], the folding enthalpy is -15.3 kcal/mol. In data set [2], the Tm amounted to 28.5 °C.

Take GATCAGATAACTGATC ((((((....)))))): the folding enthalpy in data set [1] was -34.5 kcal/mol. Moreover, the Tm in data set [2] is 46.8 °C.

For the sequence GCAGAGGCGAAAGCCTGC (((..(((....)))))), in data set [1], the folding enthalpy was -14.5 kcal/mol. Besides, the Tm in data set [2] worked out at 56.7 °C.

With CGAACGGAAACGTTCTCG ((((((....)))..))), the folding enthalpy in data set [1] was -11.2 kcal/mol. In data set [2], the Tm turned out to be 36.8 °C.

Regarding GATCAAATCATTGATC ((((((....)))))), the folding enthalpy in data set [1] is -32.8 kcal/mol. Further, the Tm in data set [2] is 41.8 °C.

As to GACACTGGAAACAGTACC (..((((....))))..), the folding enthalpy in data set [1] was -13 kcal/mol. In data set [2], the Tm came to 24.2 °C.

With GATCCACGGATGGATC ((((((....)))))), the folding enthalpy in data set [1] is -32.4 kcal/mol. Further, the Tm in data set [2] came to 48.6 °C.

Take GGTCGCGAAAGCGTACC ((((((....))).))): in data set [1], the folding enthalpy is -21.2 kcal/mol. In addition, the Tm in data set [2] amounted to 62 °C.

Take GCGGAGCGAAAGCTGAGC ((..(((....)))..)): the folding enthalpy in data set [1] is -14.6 kcal/mol. The Tm in data set [2] was determined as 56.5 °C.

As for GTGGCCGAAAGGCCCAC ((((((....))).))), in data set [1], the folding enthalpy is -10.5 kcal/mol. The Tm in data set [2] was found to be 57.5 °C.

On to GCATCGGGAAACTGGTGC (((.(.(....).).))), for which the folding enthalpy in data set [1] was -29 kcal/mol. The Tm in data set [2] was determined as 42.7 °C.

With GAGACCGAAAGGTACCTC ((((((....)))..))), the folding enthalpy in data set [1] is -11.9 kcal/mol. In addition, in data set [2], the Tm was 30.7 °C.

For the sequence GGTCCACGAAAGTGAACC (((.(((....))).))), the folding enthalpy in data set [1] is -34.8 kcal/mol. Also, the Tm in data set [2] was 51.3 °C.

For GGCGAGGGAAACCTTGCC (((.(((....))).))), the folding enthalpy in data set [1] is -44.4 kcal/mol. Further, in data set [2], the Tm came to 58 °C.

Consider GCCCTGCGAAAGCCGAGC ((.(.((....)).).)), for which, in data set [1], the folding enthalpy was -11 kcal/mol. Also, the Tm in data set [2] stood at 34.5 °C.

On to GACGGCGAAAGCCTTGTC ((((((....)))..))), for which the folding enthalpy in data set [1] is -12.3 kcal/mol. For the same sequence, the Tm in data set [2] was 43.9 °C.

For the sequence GCCTAGCGAAAGCTCAGC ((..(((....)))..)), the folding enthalpy in data set [1] is -14.6 kcal/mol. The Tm in data set [2] worked out at 34.7 °C.

Take GATCCTGTCCAGGATC ((((((....)))))): the folding enthalpy in data set [1] is -48.3 kcal/mol. Besides, the Tm in data set [2] was 58.1 °C.

On to GTGATAGGAAACTATCAC (((((((....))))))), for which, in data set [1], the folding enthalpy was -42.8 kcal/mol. Moreover, the Tm in data set [2] was 56.1 °C.

For the sequence GAGAGTGGAAACACTTTC ((.((((....)))).)), the folding enthalpy in data set [1] is -19.4 kcal/mol. Moreover, in data set [2], the Tm was determined as 37.6 °C.

GCTTCGGGAAACTGAGGC ((.((.(....).)).)): the folding enthalpy in data set [1] was -28.8 kcal/mol. Also, the Tm in data set [2] amounted to 36.5 °C.

Consider GGCTTAGGAAACTAAGTC (.(((((....))))).), for which, in data set [1], the folding enthalpy was -32.5 kcal/mol. For the same sequence, the Tm in data set [2] was 44.4 °C.

GCGCAGGGAAACTTGCGC (((((.(....).))))): the folding enthalpy in data set [1] was -43.4 kcal/mol. Moreover, the Tm in data set [2] is 60.2 °C.

Turning to GACCGCGAAAGCGTGGTC ((((((....)))..))), the folding enthalpy in data set [1] is -18.6 kcal/mol. Further, the Tm in data set [2] was determined as 50.9 °C.

Regarding GGCTTCGAAAGAAGAGCC ((((((....)))..))), the folding enthalpy in data set [1] was -21.8 kcal/mol. In addition, the Tm in data set [2] worked out at 45.3 °C.

As for GTGTTTCCGAAAGGACAC (((..(((....)))))), the folding enthalpy in data set [1] is -23.4 kcal/mol. The Tm in data set [2] amounted to 43.4 °C.

On to GTATGTGGAAACATATGC (.((.((....)).)).), for which the folding enthalpy in data set [1] was -24.1 kcal/mol. In addition, in data set [2], the Tm is 37.5 °C.

Take CAAGGGAAACCTTG (((((....))))): the folding enthalpy in data set [1] is -27.8 kcal/mol. The Tm in data set [2] was 43.9 °C.

For GTATGCGAAAGCAGATAC ((((((....)))..))), the folding enthalpy in data set [1] is -12.9 kcal/mol. Also, the Tm in data set [2] came out at 36.7 °C.

On to GGGTTACCGAAAGGTCCC (((..(((....)))))), for which the folding enthalpy in data set [1] was -19.4 kcal/mol. In addition, in data set [2], the Tm amounted to 41 °C.

For the sequence GATCTGCTAGCAGATC ((((((....)))))), the folding enthalpy in data set [1] was -48.5 kcal/mol. Moreover, the Tm in data set [2] came to 60.9 °C.

Consider GGTCCGCGAAAGCGAACC (((.(((....))).))), for which the folding enthalpy in data set [1] was -28.1 kcal/mol. Further, in data set [2], the Tm was found to be 57.5 °C.

In the case of GTAGGTGGAAACGCTTAC (((.(.(....).).))), the folding enthalpy in data set [1] is -23 kcal/mol. In data set [2], the Tm was determined as 31.4 °C.

Take GACGTGGAAACACGTC ((((((....)))))): the folding enthalpy in data set [1] was -33.4 kcal/mol. The Tm in data set [2] was 67.6 °C.

As to GGTGACCGAAAGGTTACC (((.(((....))).))), in data set [1], the folding enthalpy was -40 kcal/mol. Further, in data set [2], the Tm amounted to 60.5 °C.

GGTTGGCCGAAAGGCACC (((..(((....)))))): the folding enthalpy in data set [1] was -12.8 kcal/mol. Besides, in data set [2], the Tm came out at 41.4 °C.

GAACAGGAAACTGTTC ((((((....)))))): the folding enthalpy in data set [1] was -38.4 kcal/mol. For the same sequence, the Tm in data set [2] was 52.9 °C.

Regarding GATCTTCATTAAGATC ((((((....)))))), in data set [1], the folding enthalpy was -35.4 kcal/mol. Also, the Tm in data set [2] amounted to 41.5 °C.

GCGAAGTGTCGC ((((....)))): in data set [1], the folding enthalpy was -13.9 kcal/mol. Also, the Tm in data set [2] stood at 49.6 °C.

GCAAGGGGAAACCCTTGC (((((((....))))))): in data set [1], the folding enthalpy was -38.3 kcal/mol. In addition, the Tm in data set [2] came out at 68.3 °C.

For GTTTGAGGAAACTCAGAC ((.((((....)))).)), in data set [1], the folding enthalpy is -23.4 kcal/mol. Besides, the Tm in data set [2] was found to be 39 °C.

Regarding GCAGCAGCGAAAGCTTGC (((..(((....)))))), the folding enthalpy in data set [1] was -13.6 kcal/mol. Further, the Tm in data set [2] came out at 43.5 °C.

Take GATCCACGCATGGATC ((((((....)))))): the folding enthalpy in data set [1] was -32.1 kcal/mol. Also, in data set [2], the Tm worked out at 52.8 °C.

For the sequence GCGTTTGACGC ((((...)))), the folding enthalpy in data set [1] was -18.3 kcal/mol. Further, the Tm in data set [2] worked out at 57.1 °C.

With GATCTACACATAGATC ((((((....)))))), the folding enthalpy in data set [1] is -44.3 kcal/mol. In data set [2], the Tm stood at 43.2 °C.

GTCGCGACGAAAGTCGAC (((..(((....)))))): the folding enthalpy in data set [1] is -8.29 kcal/mol. Besides, the Tm in data set [2] amounted to 38.2 °C.

Turning to GATCAGACTCTGATC ((((((...)))))), the folding enthalpy in data set [1] is -35 kcal/mol. Besides, the Tm in data set [2] stood at 47.1 °C.

Turning to GCAATTGAAAAATTGC ((((((....)))))), the folding enthalpy in data set [1] was -32 kcal/mol. The Tm in data set [2] was determined as 53.4 °C.

With GGAAGAACGAAAGTTTCC (((..(((....)))))), the folding enthalpy in data set [1] was -14.9 kcal/mol. The Tm in data set [2] was 33 °C.

With GCCAACGGAAACGTCGGC (((.(((....))).))), in data set [1], the folding enthalpy was -42.8 kcal/mol. In addition, the Tm in data set [2] was found to be 51.1 °C.

GGTCCCCGAAAGGGAACC (((.(((....))).))): in data set [1], the folding enthalpy is -37 kcal/mol. Also, the Tm in data set [2] is 53 °C.

Values taken from the array DNA melting data of Ke et al. (doi:10.1101/2024.01.08.574731).
